Results reported in ChEMBL document CHEMBL1146380, “Synthesis, antimicrobial activity, and QSAR studies of furan-3-carboxamides” (2007).
Converted amounts (≈) assume the structure as drawn. Values belong to the molecule of their own block, whether it stands above or below them. The source made the active and inactive calls. The calls are words filed in the database; no cut-off is given here.

Assays:
[1] = system: Aspergillus niger; assay: Antimicrobial activity against Aspergillus niger isolate by broth microdilution method; format: functional
[2] = system: Candida albicans; assay: Antimicrobial activity against Candida albicans ATCC 44373 by broth microdilution method; format: functional
How it was run: (§1)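 Yeasts grown on potato dextrose agar. Inoculum was standardized by McFarland turbidity as for bacteria, into RPMI 1640 broth (M27-A2). DMSO-dissolved compound was tested in twofold dilutions from 320 to 1.25 at 35 °C for 24 h, in duplicate. MIC was the lowest concentration completely inhibiting visible growth. Fungicidal concentration was read by subculturing 20 µL from clear wells on Sabouraud dextrose agar at 35 °C.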

[3] = system: Saccharomyces cerevisiae; assay: Antimicrobial activity against Saccharomyces cerevisiae ATCC 2601 by broth microdilution method; format: functional
How it was run: (§2)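 Organism grown on potato dextrose agar, with turbidity-standardized inoculum in RPMI 1640 broth (M27-A2). DMSO-dissolved compound was tested in twofold dilutions from 320 to 1.25 at 35 °C, incubated up to 72 h, in duplicate. MIC was the lowest concentration with no visible growth. Cidal concentration was read by subculturing 20 µL from clear wells on Sabouraud dextrose agar, incubated for the same period.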

[4] = system: Escherichia coli; assay: Antimicrobial activity against Escherichia coli ATCC 25922 by broth microdilution method; format: functional
How it was run: (§3)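 Bacteria grown overnight on Mueller–Hinton agar. Colonies were suspended in saline to McFarland turbidity (about 10^8 cfu/mL), diluted 1:100 in saline, then 1:20 in Mueller–Hinton broth, giving 5 · 10^4 cfu/mL per well. DMSO-dissolved compound was tested in twofold dilutions from 320 to 1.25 at 35 °C for 24 h. MIC was the lowest concentration with no visible turbidity (M7-A4). Bactericidal concentration was read by subculturing clear wells on Mueller–Hinton agar.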

[5] = system: Scedosporium boydii; assay: Antimicrobial activity against Pseudallescheria boydii isolate by broth microdilution method; format: functional
[6] = system: Staphylococcus aureus; assay: Antimicrobial activity against Staphylococcus aureus ATCC 25923 by broth microdilution method; format: functional; conditions: for MBC: read-out: MFC; how it was run: as §3
[7] = system: Fusarium solani; assay: Antimicrobial activity against Fusarium solani isolate by broth microdilution method; format: functional
[8] = system: Aspergillus terreus; assay: Antimicrobial activity against Aspergillus terreus isolate by broth microdilution method; format: functional
[9] = system: Aspergillus fumigatus; assay: Antimicrobial activity against Aspergillus fumigatus isolate by broth microdilution method; format: functional
[10] = system: Prototheca zopfii; assay: Antimicrobial activity against Prototheca zopfii by broth microdilution method; format: functional; how it was run: as §2
[11] = system: Sporothrix schenckii; assay: Antimicrobial activity against Sporothrix schenckii ATCC 1146 by broth microdilution method; format: functional
[12] = system: Nakaseomyces glabratus; assay: Antimicrobial activity against Candida glabrata […] by broth microdilution method; format: functional; how it was run: as §1
[13] = system: Salmonella enterica subsp. enterica serovar Setubal; assay: (§4) Antimicrobial activity against Salmonella setubal ATCC 19196 by broth microdilution method; format: functional; how it was run: as §3
[14] = as §4; format: functional, Salmonella enterica subsp. enterica serovar Setubal; conditions: Salmonella enterica; how it was run: as §3
[15] = system: Pseudomonas aeruginosa; assay: Antimicrobial activity against Pseudomonas aeruginosa ATCC 27853 by broth microdilution method; format: functional; how it was run: as §3
[16] = system: Rhizopus arrhizus; assay: Antimicrobial activity against Rhizopus oryzae isolate by broth microdilution method; format: functional
[17] = system: Klebsiella pneumoniae; assay: Antimicrobial activity against Klebsiella pneumoniae ATCC 1003 by broth microdilution method; format: functional; conditions: for MBC: read-out: MFC; how it was run: as §3
[18] = system: Candida dubliniensis; assay: Antimicrobial activity against Candida dubliniensis CBS 7987 by broth microdilution method; format: functional; how it was run: as §1
[19] = system: Aspergillus flavus; assay: Antimicrobial activity against Aspergillus flavus isolate by broth microdilution method; format: functional
[20] = system: Cryptococcus deneoformans; assay: Antimicrobial activity against Cryptococcus neoformans var.neoformans serotype D ATCC 28952 by broth microdilution method; format: functional; how it was run: as §2

MIC [1]: 320 µg/mL (≈ 1580 µM)
MIC [3]: 320 µg/mL (≈ 1580 µM)
MIC [4]: 320 µg/mL (≈ 1580 µM)
MIC [5]: 160 µg/mL (≈ 791 µM)
MIC [6]: 320 µg/mL (≈ 1580 µM)
MIC [7]: 320 µg/mL (≈ 1580 µM)
MIC [8]: 320 µg/mL (≈ 1580 µM)
MIC [9]: 320 µg/mL (≈ 1580 µM)
MIC [10]: 160 µg/mL (≈ 791 µM)
MIC [11]: 320 µg/mL (≈ 1580 µM)
MIC [14]: 320 µg/mL (≈ 1580 µM)
MIC [15]: 320 µg/mL (≈ 1580 µM)
MIC [16]: 320 µg/mL (≈ 1580 µM)
MIC [17]: 320 µg/mL (≈ 1580 µM)
MIC [18]: 320 µg/mL (≈ 1580 µM)
MIC [20]: 160 µg/mL (≈ 791 µM)
SMILES: O=C(NCc1cccnc1)c1ccoc1
MFC [1]: 320 µg/mL (≈ 1580 µM)
Activity [2]: inactive
MFC [3]: 320 µg/mL (≈ 1580 µM)
Activity [4]: inactive
MFC [5]: 160 µg/mL (≈ 791 µM)
Activity [6]: inactive
Activity [7]: inactive
Activity [8]: inactive
MFC [9]: 320 µg/mL (≈ 1580 µM)
MFC [10]: 160 µg/mL (≈ 791 µM)
MFC [11]: 320 µg/mL (≈ 1580 µM)
Activity [12]: inactive
Activity [13]: inactive
Activity [15]: inactive
MFC [16]: 320 µg/mL (≈ 1580 µM)
Activity [17]: inactive
Activity [18]: inactive
Activity [19]: inactive
MFC [20]: 320 µg/mL (≈ 1580 µM)

MIC [1]: 320 µg/mL (≈ 1020 µM)
MIC [2]: 160 µg/mL (≈ 512 µM)
MIC [3]: 80 µg/mL (≈ 256 µM)
MIC [4]: 160 µg/mL (≈ 512 µM)
MIC [5]: 40 µg/mL (≈ 128 µM)
MIC [6]: 40 µg/mL (≈ 128 µM)
MIC [7]: 320 µg/mL (≈ 1020 µM)
MIC [8]: 320 µg/mL (≈ 1020 µM)
MIC [9]: 320 µg/mL (≈ 1020 µM)
MIC [10]: 320 µg/mL (≈ 1020 µM)
MIC [11]: 20 µg/mL (≈ 64 µM)
MIC [12]: 320 µg/mL (≈ 1020 µM)
MIC [14]: 320 µg/mL (≈ 1020 µM)
MIC [15]: 20 µg/mL (≈ 64 µM)
MIC [16]: 320 µg/mL (≈ 1020 µM)
MIC [17]: 160 µg/mL (≈ 512 µM)
MIC [18]: 160 µg/mL (≈ 512 µM)
MIC [19]: 320 µg/mL (≈ 1020 µM)
MIC [20]: 320 µg/mL (≈ 1020 µM)
SMILES: O=C(NCCC1CCN(Cc2ccccc2)CC1)c1ccoc1
Activity [1]: inactive
MFC [2]: 320 µg/mL (≈ 1020 µM)
MFC [3]: 160 µg/mL (≈ 512 µM)
MBC [4]: 320 µg/mL (≈ 1020 µM)
MFC [5]: 80 µg/mL (≈ 256 µM)
MBC [6]: 160 µg/mL (≈ 512 µM)
Activity [7]: inactive
Activity [8]: inactive
Activity [9]: inactive
MFC [10]: 320 µg/mL (≈ 1020 µM)
Activity [11]: inactive
MFC [12]: 320 µg/mL (≈ 1020 µM)
Activity [13]: inactive
Activity [15]: inactive
Activity [16]: inactive
MBC [17]: 320 µg/mL (≈ 1020 µM)
MFC [18]: 160 µg/mL (≈ 512 µM)
Activity [19]: inactive
Activity [20]: inactive

MIC [1]: 320 µg/mL (≈ 1200 µM)
MIC [14]: 160 µg/mL (≈ 601 µM)
MIC [17]: 20 µg/mL (≈ 75.1 µM)
MIC [19]: 320 µg/mL (≈ 1200 µM)
SMILES: NS(=O)(=O)c1ccc(NC(=O)c2ccoc2)cc1
MFC [1]: 320 µg/mL (≈ 1200 µM)
Activity [2]: inactive
Activity [3]: inactive
Activity [4]: inactive
Activity [5]: inactive
Activity [6]: inactive
Activity [7]: inactive
Activity [8]: inactive
Activity [9]: inactive
Activity [10]: inactive
Activity [11]: inactive
Activity [12]: inactive
Activity [13]: inactive
Activity [15]: inactive
Activity [16]: inactive
MBC [17]: 320 µg/mL (≈ 1200 µM)
Activity [18]: inactive
MFC [19]: 320 µg/mL (≈ 1200 µM)
Activity [20]: inactive

MIC [1]: 320 µg/mL (≈ 1580 µM)
MIC [4]: 320 µg/mL (≈ 1580 µM)
MIC [5]: 320 µg/mL (≈ 1580 µM)
MIC [6]: 80 µg/mL (≈ 396 µM)
MIC [7]: 320 µg/mL (≈ 1580 µM)
MIC [8]: 320 µg/mL (≈ 1580 µM)
MIC [9]: 320 µg/mL (≈ 1580 µM)
MIC [10]: 160 µg/mL (≈ 791 µM)
MIC [11]: 320 µg/mL (≈ 1580 µM)
MIC [14]: 320 µg/mL (≈ 1580 µM)
MIC [15]: 320 µg/mL (≈ 1580 µM)
MIC [16]: 320 µg/mL (≈ 1580 µM)
MIC [17]: 320 µg/mL (≈ 1580 µM)
MIC [18]: 320 µg/mL (≈ 1580 µM)
MIC [20]: 320 µg/mL (≈ 1580 µM)
SMILES: O=C(NCc1ccncc1)c1ccoc1
MFC [1]: 320 µg/mL (≈ 1580 µM)
Activity [2]: inactive
Activity [3]: inactive
Activity [4]: inactive
MFC [5]: 320 µg/mL (≈ 1580 µM)
MBC [6]: 320 µg/mL (≈ 1580 µM)
Activity [7]: inactive
MFC [8]: 320 µg/mL (≈ 1580 µM)
Activity [9]: inactive
MFC [10]: 160 µg/mL (≈ 791 µM)
MFC [11]: 320 µg/mL (≈ 1580 µM)
Activity [12]: inactive
Activity [13]: inactive
Activity [15]: inactive
MFC [16]: 320 µg/mL (≈ 1580 µM)
Activity [17]: inactive
MFC [18]: 320 µg/mL (≈ 1580 µM)
Activity [19]: inactive
MFC [20]: 320 µg/mL (≈ 1580 µM)
